Format in all cases: functional
One experiment has as its system Aspergillus fumigatus. The experiment can be described thus: Antifungal activity against Aspergillus fumigatus ATCC 204305 measured after 24 to 48 hrs by microdilution broth method. As to conditions: time 24-48 hrs. The essentials:
(§1)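 Filamentous fungi tested by broth microdilution per EUCAST with minor changes. Compounds were tested at 0.98–500 μM with final DMSO ≤1.0% (v/v). Plates were incubated statically, dark and humidified, at 35 ± 2 °C for 24 and 48 h. MIC was the lowest concentration showing no visible growth.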
(In general: Broth dilution looks for growth in wells or tubes with falling amounts of substance.)

Experiment [1] concerns Candida albicans. The experiment can be described thus: Antifungal activity against Candida albicans ATCC 24443 measured after 24 to 48 hrs by microdilution broth method. As to conditions: time 24-48 hrs. The procedure, abridged: (§2)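 Yeast broth microdilution per EUCAST, slightly modified. Medium was RPMI-1640 with 2% glucose, MOPS-buffered to pH 7.0. Compounds were tested at 0.98–500 μM with final DMSO ≤1.0% (v/v). Inoculum came from 18–24 h cultures, final ~1–5 × 10^5 CFU mL−1. Plates were incubated statically, dark and humidified, at 35 ± 2 °C. MIC was read visually at 24 and 48 h (no visible growth).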

Experiment [2] concerns Candida tropicalis. The experiment can be described thus: Antifungal activity against Candida tropicalis CCM 8264 measured after 24 to 48 hrs by microdilution broth method. As to conditions: time 24-48 hrs. The essentials:
as §2

The subject of experiment [3] is Mycobacterium kansasii. The experiment can be described thus: Antimycobacterial activity against multi-drug resistant Mycobacterium kansasii clinical isolate CNCTC 6509/96 assessed as bacterial growth inhibition incubated for 21 days by two-fold serial dilution method. As to conditions: CNCTC 6509/96, 504 h, time 21 day. The procedure, abridged: (§3)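 M. kansasii clinical isolate 6509/96 (stock dilution 10−4) in Šula's semisynthetic liquid medium; two-fold serial dilutions 1000 to 1 μM, DMSO final 1.0% v/v; final load 1.5 × 10^5 CFU mL−1; MIC read visually as complete growth inhibition at 7, 14 and 21 days.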

For experiment [4], the system named is Mycobacterium avium. Description: Antimycobacterial activity against INH/RIF/rifabutin/OFX/EMB resistant Mycobacterium avium CNCTC 330/88 assessed as bacterial growth inhibition incubated for 14 days by two-fold serial dilution method. The following applies: CNCTC 330/88, 336 h, time 14 day. The procedure, abridged: (§4)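 M. avium CNCTC 330/88 (stock suspension dilution 10−5) grown in Šula's semisynthetic liquid medium; two-fold serial dilutions 1000 to 1 μM from DMSO stocks (final DMSO 1.0% v/v); final load 1.5 × 10^5 CFU mL−1; MIC read visually as lowest concentration giving complete growth inhibition after 14 and 21 days.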

Experiment [5] deals with Pichia kudriavzevii. The experiment can be described thus: Antifungal activity against Candida krusei CCM 8271 measured after 24 to 48 hrs by microdilution broth method. As to conditions: time 24-48 hrs. The procedure, abridged:
as §2

For experiment [6], the system named is Mycobacterium kansasii. The experiment can be described thus: Antimycobacterial activity against INH/RIF/rifabutin/OFX/EMB Mycobacterium kansasii CNCTC 6509/96 clinical isolate assessed as bacterial growth inhibition incubated for 7 days by two-fold serial dilution method. The following applies: CNCTC 6509/96, 168 h, time 7 day. The essentials:
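Šula's liquid semisynthetic medium; M. kansasii clinical isolate 6509/96 used at stock dilution 10−4, final ~1.5 × 10^5 CFU mL−1. Two-fold dilutions ran 1000–1 μM with final DMSO 1.0% (v/v). MIC was read visually as complete growth inhibition after 7, 14 and 21 days.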

Experiment [7] relates to Candida albicans. The experiment can be described thus: Antifungal activity against Candida albicans CCM 8320 measured after 24 to 48 hrs by microdilution broth method. As to conditions: time 24-48 hrs. The procedure, abridged:
as §2

In experiment [8] the test system is Candida parapsilosis. Description: Antifungal activity against Candida parapsilosis CCM 8260 measured after 24 to 48 hrs by microdilution broth method. The following applies: Lodderomyces parapsilosis, time 24-48 hrs. The essentials: as §2
For a further experiment, the system named is Aspergillus flavus. Description: Antifungal activity against Aspergillus flavus CCM 8363 measured after 24 to 48 hrs by microdilution broth method. The following applies: time 24-48 hrs. The essentials: as §1
For experiment [9], the system named is Trichophyton interdigitale. Description: Antifungal activity against Trichophyton interdigitale ATCC 9533 measured after 24 to 48 hrs by microdilution broth method. As to conditions: time 24-48 hrs.
Experiment [10] has as its system Mycobacterium avium. The experiment can be described thus: Antimycobacterial activity against INH/RIF/rifabutin/OFX/EMB resistant Mycobacterium avium CNCTC 330/88 assessed as bacterial growth inhibition incubated for 21 days by two-fold serial dilution method. As to conditions: CNCTC 330/88, 504 h, time 21 day. The procedure, abridged: as §4
The subject of experiment [11] is Mycobacterium tuberculosis. The experiment can be described thus: Antimycobacterial activity against multidrug sensitive Mycobacterium tuberculosis H37Rv CNCTC 331/88 assessed as bacterial growth inhibition incubated for 14 days by two-fold serial dilution method. As to conditions: H37Rv CNCTC 331/88, 336 h, time 14 day.
Experiment [12] has as its system Mycobacterium kansasii. Description: Antimycobacterial activity against multi-drug resistant Mycobacterium kansasii CNCTC 6509/96 clinical isolate assessed as bacterial growth inhibition incubated for 14 days by two-fold serial dilution method. As to conditions: CNCTC 6509/96, 336 h, time 14 day. The procedure, abridged:
as §3

In another experiment the test system is Lichtheimia corymbifera. Description: Antifungal activity against Lichtheimia corymbifera CCM 8077 measured after 24 to 48 hrs by microdilution broth method. The following applies: time 24-48 hrs. The procedure, abridged:
as §1

For experiment [13], the system named is Pichia kudriavzevii. Description: Antifungal activity against Candida krusei ATCC 6258 measured after 24 to 48 hrs by microdilution broth method. The following applies: time 24-48 hrs. The essentials: as §2
Experiment [14] deals with Candida parapsilosis. Description: Antifungal activity against Candida parapsilosis ATCC 22019 measured after 24 to 48 hrs by microdilution broth method. As to conditions: Lodderomyces parapsilosis, time 24-48 hrs. The procedure, abridged: as §2
Experiment [15] deals with Mycobacterium tuberculosis. Description: Antimycobacterial activity against Mycobacterium tuberculosis H37Rv CNCTC 331/88 assessed as bacterial growth inhibition incubated for 21 days by two fold serial dilution method. As to conditions: H37Rv CNCTC 331/88, 504 h, time 21 day.
In experiment [16] the test system is Candida tropicalis. The experiment can be described thus: Antifungal activity against Candida tropicalis ATCC 750 measured after 24 to 48 hrs by microdilution broth method. As to conditions: time 24-48 hrs. The procedure, abridged:
as §2

Experiment [17] concerns Trichophyton interdigitale. Description: Antifungal activity against Trichophyton interdigitale CCM 8377 measured after 24 to 48 hrs by microdilution broth method. The following applies: time 24-48 hrs.

In brackets after ≈: the same amount, converted by molar mass. A value given as a limit tells only on which side of the number the result lay.

One may read the MIC as the lowest concentration found to suppress growth. With `C/C(=N\NC(=O)c1ccncc1)C(=O)Nc1ccc(Oc2ccc(Cl)cc2)cc1`, the MIC in the experiment with Aspergillus fumigatus was above 500 µM; against Candida albicans [1] it was above 500 µM; against Candida tropicalis [2], above 500 µM; in the experiment with Mycobacterium kansasii [3], 4 µM (≈ 1.64 µg/mL); with Mycobacterium avium [4] it was 500 µM (≈ 204 µg/mL); against Pichia kudriavzevii [5], above 500 µM. The MIC was 1 µM (≈ 0.409 µg/mL) with Mycobacterium kansasii [6]; above 500 µM against Candida albicans [7]; above 500 µM in the experiment on Candida parapsilosis [8]; above 500 µM against Aspergillus flavus; above 500 µM in experiment [9]; 500 µM (≈ 204 µg/mL) in the experiment with Mycobacterium avium [10]. Further, the MIC was 0.5 µM (≈ 0.204 µg/mL) in experiment [11]; 2 µM (≈ 0.818 µg/mL) in the experiment with Mycobacterium kansasii [12]; above 500 µM in the experiment on Lichtheimia corymbifera; above 500 µM in the experiment with Pichia kudriavzevii [13]; above 500 µM with Candida parapsilosis [14]; 0.5 µM (≈ 0.204 µg/mL) in experiment [15]. The MIC (in the experiment with Candida tropicalis [16]; in [17]) was above 500 µM each time.

In the case of `C/C(=N\NC(=O)c1ccncc1)C(=O)Nc1ccc(Oc2ccc(Cl)cc2)c(Cl)c1`, the MIC with Aspergillus fumigatus was above 500 µM; against Candida albicans [1], above 500 µM; with Candida tropicalis [2], above 500 µM; with Mycobacterium kansasii [3] it was 64 µM (≈ 28.4 µg/mL); in the experiment on Mycobacterium avium [4], 500 µM (≈ 222 µg/mL); against Pichia kudriavzevii [5], above 500 µM. Also, the MIC in the experiment with Mycobacterium kansasii [6] is 32 µM (≈ 14.2 µg/mL); against Candida albicans [7], above 500 µM; in the experiment with Candida parapsilosis [8], above 500 µM; with Aspergillus flavus it was above 500 µM; in experiment [9], above 500 µM; in the experiment on Mycobacterium avium [10], 500 µM (≈ 222 µg/mL). The MIC in [11] is 0.5 µM (≈ 0.222 µg/mL); in the experiment on Mycobacterium kansasii [12], 64 µM (≈ 28.4 µg/mL); with Lichtheimia corymbifera it was above 500 µM; with Pichia kudriavzevii [13], above 500 µM; in the experiment with Candida parapsilosis [14] it was above 500 µM; in experiment [15] it was 0.5 µM (≈ 0.222 µg/mL). Further, the MIC (against Candida tropicalis [16]; in experiment [17]) was above 500 µM each time.

Take `COc1ccc(NS(=O)(=O)c2ccc(NC(=O)/C(C)=N/NC(=O)c3ccncc3)cc2)nn1`: the MIC against Aspergillus fumigatus is above 500 µM; in the experiment on Candida albicans [1], above 500 µM; in the experiment on Candida tropicalis [2] it was above 500 µM; in the experiment on Mycobacterium kansasii [3] it was 32 µM (≈ 15 µg/mL); in the experiment with Mycobacterium avium [4] it was at least 1000 µM; against Pichia kudriavzevii [5], above 500 µM. Moreover, the minimum inhibitory concentration (MIC) in the experiment on Mycobacterium kansasii [6] is 32 µM (≈ 15 µg/mL); in the experiment on Candida albicans [7], above 500 µM; in the experiment with Candida parapsilosis [8], above 500 µM; in the experiment with Aspergillus flavus, above 500 µM; in experiment [9], above 500 µM; with Mycobacterium avium [10], at least 1000 µM. The MIC in [11] was 1 µM (≈ 0.469 µg/mL); in the experiment with Mycobacterium kansasii [12] it was 32 µM (≈ 15 µg/mL); with Lichtheimia corymbifera it was above 500 µM; with Pichia kudriavzevii [13] it was above 500 µM; against Candida parapsilosis [14], above 500 µM; in experiment [15], 1 µM (≈ 0.469 µg/mL). In addition, the MIC (against Candida tropicalis [16]; in experiment [17]) was above 500 µM each time.

With `C/C(=N\NC(=O)c1ccncc1)C(=O)Nc1ccc(S(=O)(=O)Nc2cc(C)on2)cc1`, the MIC against Aspergillus fumigatus was above 500 µM; with Candida albicans [1] it was above 500 µM; in the experiment with Candida tropicalis [2], above 500 µM; with Mycobacterium kansasii [3], 32 µM (≈ 14.2 µg/mL); with Mycobacterium avium [4] it was 1000 µM (≈ 442 µg/mL); in the experiment with Pichia kudriavzevii [5], above 500 µM. For the same compound, the MIC in the experiment with Mycobacterium kansasii [6] is 16 µM (≈ 7.08 µg/mL); with Candida albicans [7], above 500 µM; against Candida parapsilosis [8], above 500 µM; in the experiment on Aspergillus flavus it was above 500 µM; in experiment [9], above 500 µM; with Mycobacterium avium [10], at least 1000 µM. For the same compound, the MIC was 0.5 µM (≈ 0.221 µg/mL) in experiment [11]; 32 µM (≈ 14.2 µg/mL) in the experiment with Mycobacterium kansasii [12]; above 500 µM in the experiment with Lichtheimia corymbifera; above 500 µM in the experiment on Pichia kudriavzevii [13]; above 500 µM against Candida parapsilosis [14]; 1 µM (≈ 0.442 µg/mL) in [15]. Also, the MIC (against Candida tropicalis [16]; in experiment [17]) was above 500 µM in each case.

Values taken from ChEMBL document CHEMBL6177921, “Enhancing the antimycobacterial efficacy of pyridine-4-carbohydrazide: linkage to additional antimicrobial agents via oxocarboxylic acids” (RSC Med Chem, 2025).
